# Test results taken from ChEMBL document CHEMBL1255410, “Activity of the investigational fluoroquinolone finafloxacin against ciprofloxacin-sensitive and -resistant Acinetobacter baumannii isolates” (2010).
# Tests used:
# Format in all cases: functional
# Acinetobacter baumannii [1] = assay: Antimicrobial activity against Acinetobacter baumannii isolate 2 at pH 7.2
# Outline: (§1)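 MIC by agar dilution on Mueller-Hinton agar under standard conditions (pH 7.2), against isolates with characterized gyrA/parC genes. Agar pH was checked after solidifying. Plates for both drugs were prepared the same day from freshly made media, and MICs were determined simultaneously with the pH 5.8 set.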
# Acinetobacter baumannii [2] = assay: Antimicrobial activity against Acinetobacter baumannii isolate 9 at pH 7.2
# Outline: (§2)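 Agar dilution MIC on Mueller-Hinton agar under standard conditions (pH 7.2). Antibiotic-containing plates were made the same day from freshly prepared medium. Agar pH was checked after solidifying. Both fluoroquinolones were tested simultaneously against A. baumannii isolates with characterized gyrA/parC genes. MICs are in μg/ml.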
# Acinetobacter baumannii [3] = assay: Antimicrobial activity against Acinetobacter baumannii isolate 12 at pH 7.2; outline: as §1
# Acinetobacter baumannii [4] = assay: Antimicrobial activity against Acinetobacter baumannii isolate 15 at pH 7.2; outline: as §1
# Acinetobacter baumannii [5] = assay: Antimicrobial activity against Acinetobacter baumannii isolate 17 at pH 7.2; outline: as §1
# Acinetobacter baumannii [6] = assay: Antimicrobial activity against Acinetobacter baumannii isolate 18 at pH 7.2; outline: as §1
# Acinetobacter baumannii [7] = assay: Antimicrobial activity against Acinetobacter baumannii isolate 20 harboring GyrA Ser83-Leu mutation at pH 7.2; outline: as §1
# Acinetobacter baumannii [8] = assay: Antimicrobial activity against Acinetobacter baumannii isolate 40 harboring GyrA Ser83-Leu mutation at pH 7.2
# Outline: (§3)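 Agar dilution MIC on Mueller-Hinton agar. For the acidic condition, HCl was added to bring the agar to pH 5.8 before pouring the antibiotic plates, and the pH was checked after the agar set. The standard condition was pH 7.2. Both drugs' plates were made the same day from fresh medium, and MICs were read at the same time.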
# Acinetobacter baumannii [9] = assay: Antimicrobial activity against Acinetobacter baumannii isolate 41 harboring GyrA Ser83-Leu mutation at pH 7.2; outline: as §3
# Acinetobacter baumannii [10] = assay: Antimicrobial activity against Acinetobacter baumannii isolate 56 harboring GyrA Ser83-Leu and ParC Ser80-Leu mutation at pH 7.2; outline: as §2
# Acinetobacter baumannii [11] = assay: Antimicrobial activity against Acinetobacter baumannii isolate 62 harboring GyrA Ser83-Leu and ParC Ser80-Leu mutation at pH 7.2; outline: as §2
# Acinetobacter baumannii [12] = assay: Antimicrobial activity against Acinetobacter baumannii isolate 64 harboring GyrA Ser83-Leu and ParC Ser80-Leu mutation at pH 7.2; outline: as §2
# Acinetobacter baumannii [13] = assay: Antimicrobial activity against Acinetobacter baumannii isolate 65 harboring GyrA Ser83-Leu and ParC Ser80-Leu mutation at pH 7.2; outline: as §2
# Acinetobacter baumannii [14] = assay: Antimicrobial activity against adeB overexpressing Acinetobacter baumannii isolate 67 harboring GyrA Ser83-Leu and ParC Ser80-Leu mutation at pH 7.2; outline: as §2
# Acinetobacter baumannii [15] = assay: Antimicrobial activity against Acinetobacter baumannii isolate 3 at pH 5.8
# Outline: (§4)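 MIC by agar dilution on Mueller-Hinton agar acidified to pH 5.8 with HCl before antibiotic-containing plates were poured. Agar pH was rechecked once the agar had solidified. Isolates had characterized gyrA/parC genes. Plates for both drugs were made the same day from fresh media, and MICs were read in parallel with the standard-pH set.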
# Acinetobacter baumannii [16] = assay: Antimicrobial activity against Acinetobacter baumannii isolate 5 at pH 5.8; outline: as §3
# Acinetobacter baumannii [17] = assay: Antimicrobial activity against Acinetobacter baumannii isolate 6 at pH 5.8
# Outline: (§5)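 Agar dilution MIC on Mueller-Hinton agar acidified to pH 5.8 with HCl before the antibiotic-containing plates were poured. Agar pH was checked after solidifying. Plates were made the same day from fresh medium. Both fluoroquinolones were tested simultaneously against A. baumannii isolates with characterized gyrA/parC genes. MICs are in μg/ml.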
# Acinetobacter baumannii [18] = assay: Antimicrobial activity against Acinetobacter baumannii isolate 11 at pH 5.8; outline: as §4
# Acinetobacter baumannii [19] = assay: Antimicrobial activity against Acinetobacter baumannii isolate 14 at pH 5.8; outline: as §4
# Acinetobacter baumannii [20] = assay: Antimicrobial activity against Acinetobacter baumannii isolate 17 at pH 5.8; outline: as §4
# Acinetobacter baumannii [21] = assay: Antimicrobial activity against Acinetobacter baumannii isolate 19 harboring GyrA Ser83-Leu mutation at pH 5.8; outline: as §4
# Acinetobacter baumannii [22] = assay: Antimicrobial activity against Acinetobacter baumannii isolate 20 harboring GyrA Ser83-Leu mutation at pH 5.8; outline: as §4
# Acinetobacter baumannii [23] = assay: Antimicrobial activity against Acinetobacter baumannii isolate 27 harboring GyrA Ser83-Leu mutation at pH 5.8; outline: as §4
# Acinetobacter baumannii [24] = assay: Antimicrobial activity against Acinetobacter baumannii isolate 29 harboring GyrA Ser83-Leu mutation at pH 5.8; outline: as §4
# Acinetobacter baumannii [25] = assay: Antimicrobial activity against Acinetobacter baumannii isolate 30 harboring GyrA Ser83-Leu mutation at pH 5.8; outline: as §4
# Acinetobacter baumannii [26] = assay: Antimicrobial activity against Acinetobacter baumannii isolate 36 harboring GyrA Ser83-Leu mutation at pH 5.8; outline: as §3
# Acinetobacter baumannii [27] = assay: Antimicrobial activity against Acinetobacter baumannii isolate 37 harboring GyrA Ser83-Leu mutation at pH 5.8; outline: as §3
# Acinetobacter baumannii [28] = assay: Antimicrobial activity against Acinetobacter baumannii isolate 40 harboring GyrA Ser83-Leu mutation at pH 5.8; outline: as §3
# Acinetobacter baumannii [29] = assay: Antimicrobial activity against Acinetobacter baumannii isolate 41 harboring GyrA Ser83-Leu mutation at pH 5.8; outline: as §3
# Acinetobacter baumannii [30] = assay: Antimicrobial activity against Acinetobacter baumannii isolate 43 harboring GyrA Ser83-Leu mutation at pH 5.8; outline: as §3
# Acinetobacter baumannii [31] = assay: Antimicrobial activity against Acinetobacter baumannii isolate 44 harboring GyrA Ser83-Leu and ParC Glu84-Lys mutation at pH 5.8; outline: as §3
# Acinetobacter baumannii [32] = assay: Antimicrobial activity against Acinetobacter baumannii isolate 47 harboring GyrA Ser83-Leu and ParC Ser80-Phe mutation at pH 5.8; outline: as §3
# Acinetobacter baumannii [33] = assay: Antimicrobial activity against Acinetobacter baumannii isolate 50 harboring GyrA Ser83-Leu and ParC Ser80-Leu mutation at pH 5.8; outline: as §3
# Acinetobacter baumannii [34] = assay: Antimicrobial activity against Acinetobacter baumannii isolate 52 harboring GyrA Ser83-Leu and ParC Ser80-Leu mutation at pH 5.8; outline: as §3
# Acinetobacter baumannii [35] = assay: Antimicrobial activity against Acinetobacter baumannii isolate 53 harboring GyrA Ser83-Leu and ParC Ser80-Leu mutation at pH 5.8; outline: as §3
# Acinetobacter baumannii [36] = assay: Antimicrobial activity against Acinetobacter baumannii isolate 54 harboring GyrA Ser83-Leu and ParC Ser80-Leu mutation at pH 5.8; outline: as §3
# Acinetobacter baumannii [37] = assay: Antimicrobial activity against Acinetobacter baumannii isolate 57 harboring GyrA Ser83-Leu and ParC Ser80-Phe mutation at pH 5.8; outline: as §5
# Acinetobacter baumannii [38] = assay: Antimicrobial activity against Acinetobacter baumannii isolate 58 harboring GyrA Ser83-Leu and ParC Ser80-Leu mutation at pH 5.8; outline: as §5
# Acinetobacter baumannii [39] = assay: Antimicrobial activity against Acinetobacter baumannii isolate 61 harboring GyrA Ser83-Leu and ParC Ser80-Leu mutation at pH 5.8; outline: as §5
# Acinetobacter baumannii [40] = assay: Antimicrobial activity against Acinetobacter baumannii isolate 62 harboring GyrA Ser83-Leu and ParC Ser80-Leu mutation at pH 5.8; outline: as §5
# Acinetobacter baumannii [41] = assay: Antimicrobial activity against Acinetobacter baumannii isolate 66 harboring GyrA Ser83-Leu mutation at pH 5.8; outline: as §5
smiles,measurement,setting,value
N#Cc1c(N2C[C@@H]3NCCO[C@H]3C2)c(F)cc2c(=O)c(C(=O)O)cn(C3CC3)c12 [FINAFLOXACIN],MIC,Acinetobacter baumannii [1],0.5 µg/mL
same,MIC,Acinetobacter baumannii [2],0.25 µg/mL
same,MIC,Acinetobacter baumannii [3],1 µg/mL
same,MIC,Acinetobacter baumannii [4],1 µg/mL
same,MIC,Acinetobacter baumannii [5],1 µg/mL
same,MIC,Acinetobacter baumannii [6],1 µg/mL
same,MIC,Acinetobacter baumannii [7],1 µg/mL
same,MIC,Acinetobacter baumannii [8],16 µg/mL
same,MIC,Acinetobacter baumannii [9],16 µg/mL
same,MIC,Acinetobacter baumannii [10],32 µg/mL
same,MIC,Acinetobacter baumannii [11],64 µg/mL
same,MIC,Acinetobacter baumannii [12],64 µg/mL
same,MIC,Acinetobacter baumannii [13],64 µg/mL
same,MIC,Acinetobacter baumannii [14],64 µg/mL
same,MIC,Acinetobacter baumannii [15],0.06 µg/mL
same,MIC,Acinetobacter baumannii [16],0.06 µg/mL
same,MIC,Acinetobacter baumannii [17],0.06 µg/mL
same,MIC,Acinetobacter baumannii [18],0.06 µg/mL
same,MIC,Acinetobacter baumannii [19],0.25 µg/mL
same,MIC,Acinetobacter baumannii [20],0.12 µg/mL
same,MIC,Acinetobacter baumannii [21],0.12 µg/mL
same,MIC,Acinetobacter baumannii [22],0.06 µg/mL
same,MIC,Acinetobacter baumannii [23],1 µg/mL
same,MIC,Acinetobacter baumannii [24],4 µg/mL
same,MIC,Acinetobacter baumannii [25],0.5 µg/mL
same,MIC,Acinetobacter baumannii [26],2 µg/mL
same,MIC,Acinetobacter baumannii [27],2 µg/mL
same,MIC,Acinetobacter baumannii [28],2 µg/mL
same,MIC,Acinetobacter baumannii [29],2 µg/mL
same,MIC,Acinetobacter baumannii [30],2 µg/mL
same,MIC,Acinetobacter baumannii [31],4 µg/mL
same,MIC,Acinetobacter baumannii [32],4 µg/mL
same,MIC,Acinetobacter baumannii [33],4 µg/mL
same,MIC,Acinetobacter baumannii [34],2 µg/mL
same,MIC,Acinetobacter baumannii [35],2 µg/mL
same,MIC,Acinetobacter baumannii [36],4 µg/mL
same,MIC,Acinetobacter baumannii [37],4 µg/mL
same,MIC,Acinetobacter baumannii [38],4 µg/mL
same,MIC,Acinetobacter baumannii [39],8 µg/mL
same,MIC,Acinetobacter baumannii [40],8 µg/mL
same,MIC,Acinetobacter baumannii [41],2 µg/mL
O=C(O)c1cn(C2CC2)c2cc(N3CCNCC3)c(F)cc2c1=O [CIPROFLOXACIN],MIC,Acinetobacter baumannii [1],0.06 µg/mL
same,MIC,Acinetobacter baumannii [2],0.25 µg/mL
same,MIC,Acinetobacter baumannii [3],0.5 µg/mL
same,MIC,Acinetobacter baumannii [4],1 µg/mL
same,MIC,Acinetobacter baumannii [5],1 µg/mL
same,MIC,Acinetobacter baumannii [6],1 µg/mL
same,MIC,Acinetobacter baumannii [7],2 µg/mL
same,MIC,Acinetobacter baumannii [8],16 µg/mL
same,MIC,Acinetobacter baumannii [9],16 µg/mL
same,MIC,Acinetobacter baumannii [10],128 µg/mL
same,MIC,Acinetobacter baumannii [11],128 µg/mL
same,MIC,Acinetobacter baumannii [12],> 128 µg/mL
same,MIC,Acinetobacter baumannii [13],> 128 µg/mL
same,MIC,Acinetobacter baumannii [14],> 128 µg/mL
same,MIC,Acinetobacter baumannii [15],2 µg/mL
same,MIC,Acinetobacter baumannii [16],2 µg/mL
same,MIC,Acinetobacter baumannii [17],2 µg/mL
same,MIC,Acinetobacter baumannii [18],4 µg/mL
same,MIC,Acinetobacter baumannii [19],4 µg/mL
same,MIC,Acinetobacter baumannii [20],4 µg/mL
same,MIC,Acinetobacter baumannii [21],4 µg/mL
same,MIC,Acinetobacter baumannii [22],4 µg/mL
same,MIC,Acinetobacter baumannii [23],32 µg/mL
same,MIC,Acinetobacter baumannii [24],32 µg/mL
same,MIC,Acinetobacter baumannii [25],32 µg/mL
same,MIC,Acinetobacter baumannii [26],128 µg/mL
same,MIC,Acinetobacter baumannii [27],128 µg/mL
same,MIC,Acinetobacter baumannii [28],> 128 µg/mL
same,MIC,Acinetobacter baumannii [29],> 128 µg/mL
same,MIC,Acinetobacter baumannii [30],> 128 µg/mL
same,MIC,Acinetobacter baumannii [31],> 128 µg/mL
same,MIC,Acinetobacter baumannii [32],> 128 µg/mL
same,MIC,Acinetobacter baumannii [33],> 128 µg/mL
same,MIC,Acinetobacter baumannii [34],> 128 µg/mL
same,MIC,Acinetobacter baumannii [35],> 128 µg/mL
same,MIC,Acinetobacter baumannii [36],> 128 µg/mL
same,MIC,Acinetobacter baumannii [37],> 128 µg/mL
same,MIC,Acinetobacter baumannii [38],> 128 µg/mL
same,MIC,Acinetobacter baumannii [39],> 128 µg/mL
same,MIC,Acinetobacter baumannii [40],> 128 µg/mL
same,MIC,Acinetobacter baumannii [41],128 µg/mL
